Laboratory results reported in ChEMBL document CHEMBL4359883, “4(1H)-quinolone derivatives overcome acquired resistance to anti-microtubule agents by targeting the colchicine site of β-tubulin” (Eur J Med Chem, 2019).
Each block holds one compound with its values, some of them ahead of it. The source made the active and inactive calls. No cut-off for these calls is given here.

Columns and labels:
[1] = biological target: Tubulin beta (Homo sapiens) (UniProt P68371+Q9H4B7+Q13509+P04350+Q3ZCM7+P07437+Q13885+Q9BVA1+Q9BUF5+A6NNZ2); assay: Binding affinity to beta tubulin in human NCI-H1975 cells incubated for overnight by immunoblotting based pull down assay; format: cell-based
Summary of the method: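 H1975 lysate in RIPA buffer with protease inhibitors incubated overnight at 4 °C with compound-conjugated magnetic beads or control beads. Beads washed five times with PBS, and bound proteins detected by SDS-PAGE immunoblotting with ECL.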

CL1-0 [2] = assay: Induction of apoptosis in human CL1-0 cells assessed as increase in cytochrome c level in cytosol at 20 to 40 nM after 24 hrs by immunoblotting analysis; format: functional, cell-based
CL1-0 [3] = assay: Induction of mitotic arrest in human CL1-0 cells assessed as increase in cyclin B1 expression at 20 to 40 nM after 24 hrs by immunoblotting analysis; format: functional, cell-based
SAS = assay: Antiproliferative activity against human SAS cells assessed as reduction in cell viability after 72 hrs by MTS assay; format: functional, cell-based
Summary of the method: (§1)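 Cells plated at 2000/well, cultured overnight, then exposed to a range of compound concentrations for 72 h. MTS reagent added for 1–4 h at 37 °C and absorbance read at 490 nm. Cultured in RPMI 1640 or DMEM with 10% heat-inactivated FBS under 5% CO2. Data are the mean of three determinations.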

COLO 205 = assay: Antiproliferative activity against human COLO205 cells assessed as reduction in cell viability after 72 hrs by MTS assay; format: functional, cell-based; details: COLO 205, 72 h; summary of the method: as §1
Tubulin (Sus scrofa) = Tubulin (Sus scrofa) (UniProt P02554+P02550); assay: Inhibition of porcine tubulin polymerization assessed as inhibition of formation of microtubule asters in centrosome after 8 mins immunofluorescence assay; format: protein assay
Summary of the method: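 Purified centrosomes incubated with compound, then with porcine tubulin in 80 mM PIPES, 1 mM MgCl2, 1 mM EGTA, 1 mM GTP, pH 6.8 for 8 min at 37 °C. Asters fixed in 1% glutaraldehyde and stained for α-tubulin. Fiber length measured on 20 asters per group; mean ± SD.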

Tubulin (Homo sapiens) [4] = biological target: T1, Tubulin (Homo sapiens) (UniProt P68371+Q9H4B7+P0DPH7+P68366+Q13509+Q71U36+P04350+Q3ZCM7+P07437+P68363+Q9BQE3+Q6PEY2+Q13885+Q9BVA1+Q9BUF5); assay: Binding affinity to tubulin (unknown origin) assessed as increase in Beta-col fragment production at 100 uM after 30 mins by coomassie brilliant blue staining based trypsin proteolysis assay; format: protein-complex assay
Summary of the method: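 Tubulin (1 mg/mL) preincubated with 100 µM compound for 30 min at 30 °C in 0.1 M MES, 1 mM MgCl2, 1 mM EGTA, pH 6.9. Trypsin added at 25 µg/mL (1:40 w/w) for 10 min on ice. Fragments resolved on 15% SDS-PAGE, stained with Coomassie and quantified by densitometry.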

NCI-H1975 [5] = assay: Induction of apoptosis in human NCI-H1975 cells assessed as caspase 8 activation at 40 to 80 nM after 24 hrs by immunoblotting analysis; format: functional, cell-based
[6] = biological target: Tubulin alpha (Homo sapiens) (UniProt P0DPH7+P68366+Q71U36+P68363+Q9BQE3+Q6PEY2+A6NHL2+Q9NY65); assay: Induction of microtubule depolymerization in human NCI-H1975 cells assessed as increase in alpha tubulin soluble form by immunoblot analysis; format: cell-based
Summary of the method: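 Lysate spun at 16,000 rpm for 15 min at room temperature. Soluble (monomer) and particulate (polymer) fractions immunoblotted for α-tubulin.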

Tubulin (Homo sapiens) [7] = biological target: T1, Tubulin (Homo sapiens); assay: Induction of microtubule depolymerization in human NCI-H1975 cells at 40 nM after 6 hrs by DAPI staining based DAPI staining based confocal microscopic analysis; format: cell-based
Summary of the method: (§2)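 Cells exposed for 6 h, fixed in 3.7% paraformaldehyde, permeabilized with 0.1% Triton X-100. Stained with anti-α-tubulin (1:1000) overnight at 4 °C, FITC secondary 1 h at 37 °C, nuclei counterstained with DAPI. Imaged by confocal laser scanning microscopy.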

NCI-H1975 [8] = assay: Antiproliferative activity against human NCI-H1975 cells assessed as reduction in colony formation after 14 days by crystal violet staining based assay; format: functional, cell-based
Summary of the method: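 Seeded at 1000 cells/well, cultured overnight, then treated with 12.5–200 nM for 14 days. Colonies fixed in 3.7% paraformaldehyde, stained with 0.04% crystal violet and dissolved in DMSO, then absorbance read at 590 nm. Mean ± SD.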

CL1-0 [9] = assay: Induction of cell cycle arrest in human CL1-0 cells assessed as accumulation at mitotic phase after 24 hrs by high content imaging analysis; format: functional, cell-based
Summary of the method: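 Cells exposed for 24 h, stained for phospho-histone H3 (S10), and imaged by high-content imaging. Mitotic index taken as the fraction of p-HH3-positive cells. Mean ± SD.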

Tubulin (Homo sapiens) [10] = biological target: T1, Tubulin (Homo sapiens); assay: Induction of microtubule depolymerization in human CL1-0 cells at 20 nM after 6 hrs by DAPI staining based DAPI staining based confocal microscopic analysis; format: cell-based; summary of the method: as §2
NCI-H1975 [11] = assay: Antitumour activity against human NCI-H1975 cells xenografted in Balb/c mouse assessed as reduction in tumour size at 4 mg/kg, ip administered 3 times per week and measured on day 25 (reference value: 1749 +/- 234.5 mm3); format: functional
Tubulin (Homo sapiens) [12] = biological target: T1, Tubulin (Homo sapiens); assay: Inhibition of microtubule polymerization in human NCI-H1975 cells at 40 nM after 1 hr followed by exposure to cold and measured at 5 to 60 mins immunofluorescence based assay; format: cell-based
Summary of the method: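 H1975 cells pretreated with 40 nM for 1 h, held cold for 30 min, then returned to 37 °C for varying times. Fixed and stained for α-tubulin by immunofluorescence with DAPI counterstain, then imaged by confocal microscopy.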

CL1-0 [13] = assay: Induction of mitotic arrest in human CL1-0 cells assessed as cyclin A expression at 20 to 40 nM after 24 hrs by immunoblotting analysis; format: functional, cell-based
NCI-H1975 [14] = assay: Induction of apoptosis in human NCI-H1975 cells assessed as PARP cleavage at 40 nM by immunoblotting analysis; format: functional, cell-based; details: TDE = time-dependent effect
MDA-MB-231 = assay: Antitumour activity against human MDA-MB-231 cells xenografted in Balb/c mouse assessed as tumour size at 4 mg/kg, ip administered three times per week and measured on day 35 (reference value: 218 +/- 20.9 mm3); format: functional
Summary of the method: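 MDA-MB-231 tumours established in the right flank of 6-week-old BALB/c nude mice. Compound dissolved in DMSO was given ip three times weekly, with a DMSO vehicle group. Tumour volume calculated as 0.5W²L, measured before each dose and compared on day 35.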

NCI-H1975 [15] = assay: Antitumour activity against human NCI-H1975 cells xenografted in Balb/c mouse assessed as tumour size at 4 mg/kg, ip administered three times per week and measured on day 21 (reference value: 2153 +/- 126.3 mm3); format: functional
Summary of the method: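 H1975 tumours grown in the right flank of 6-week-old BALB/c nude mice. DMSO vehicle or 4 or 8 mg/kg compound in DMSO given ip three times weekly. Tumour volume calculated as 0.5W²L before each dose and compared on day 21.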

[16] = Toxicity in Balb/c mouse xenografted with human KBtax cells assessed as serum BUN level at 8 mg/kg, ip administered 3 times per week and measured after 21 days (reference value: 17.8 +/-1.1 mg/dl); format: organism-based; details: in vivo, 504 h
Homo sapiens = organism: Homo sapiens; assay: Induction of mitotic arrest in human KBtax cells assessed as increase in p-HH3 expression at 30 to 60 nM after 24 hrs by immunoblotting analysis; format: functional, cell-based

Tubulin (Sus scrofa), sequence (P02550 whole entry, looked up): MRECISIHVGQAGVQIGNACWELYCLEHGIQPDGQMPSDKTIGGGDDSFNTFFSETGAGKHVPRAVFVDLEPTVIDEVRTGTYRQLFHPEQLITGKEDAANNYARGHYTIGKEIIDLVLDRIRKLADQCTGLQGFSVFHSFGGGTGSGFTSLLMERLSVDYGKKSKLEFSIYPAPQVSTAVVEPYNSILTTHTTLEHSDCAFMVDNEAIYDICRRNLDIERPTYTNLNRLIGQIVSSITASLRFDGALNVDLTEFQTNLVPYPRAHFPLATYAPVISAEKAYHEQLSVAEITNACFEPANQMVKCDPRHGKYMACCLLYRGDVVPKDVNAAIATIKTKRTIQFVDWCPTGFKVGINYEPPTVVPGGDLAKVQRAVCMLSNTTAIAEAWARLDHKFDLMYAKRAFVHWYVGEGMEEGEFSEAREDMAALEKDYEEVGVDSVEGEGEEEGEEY
Tubulin (Sus scrofa), sequence (P02554 whole entry, looked up): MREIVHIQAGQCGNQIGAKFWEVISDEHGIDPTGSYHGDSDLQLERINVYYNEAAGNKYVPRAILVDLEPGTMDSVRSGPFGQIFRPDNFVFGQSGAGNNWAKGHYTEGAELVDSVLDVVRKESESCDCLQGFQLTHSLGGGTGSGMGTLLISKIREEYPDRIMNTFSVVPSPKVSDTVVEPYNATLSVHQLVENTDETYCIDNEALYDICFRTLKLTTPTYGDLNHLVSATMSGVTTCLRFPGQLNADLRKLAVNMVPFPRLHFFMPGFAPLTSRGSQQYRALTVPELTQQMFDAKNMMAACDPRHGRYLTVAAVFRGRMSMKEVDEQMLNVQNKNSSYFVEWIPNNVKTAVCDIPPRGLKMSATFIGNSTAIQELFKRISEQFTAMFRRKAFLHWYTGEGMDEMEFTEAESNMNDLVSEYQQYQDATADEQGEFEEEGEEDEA

Activity [1]: Active | IC50 (COLO 205): 0.057 µM | inhibition (Tubulin (Sus scrofa)): Active | Activity (Tubulin (Homo sapiens) [4]): Active | Activity [6]: Active | Activity (Tubulin (Homo sapiens) [7]): Active | Activity (Tubulin (Homo sapiens) [10]): Active | Activity (Tubulin (Homo sapiens) [12]): Active
Compound: CCOC(=O)c1ccc2nc(-c3ccccc3)cc(O)c2c1
Activity (CL1-0 [2]): Active | Activity (CL1-0 [3]): Active | IC50 (SAS): 0.078 µM | Activity (NCI-H1975 [5]): inactive | Activity (NCI-H1975 [8]): Active | Activity (CL1-0 [9]): Dose-dependent effect | Activity (NCI-H1975 [11]): 871.3 mm3 | Activity (CL1-0 [13]): inactive | Activity (NCI-H1975 [14]): Tde

Compound: CCOC(=O)c1ccc2[nH]c(-c3cccc(F)c3)cc(=O)c2c1
Activity (MDA-MB-231): 105 mm3 | Activity (NCI-H1975 [15]): 1333 mm3 | Activity [16]: 18.2 mg/dL | Activity (Homo sapiens): Active
